NR3A LBD binder: binders of NR3A ligand-binding domain, primary screen, biophysical, differential scanning fluorimetry, uHTS; 2.5% of 340,000 active; Tm shift relative to glycine control, % at 25 µM; NR3A LBD differential scanning fluorimetry, Tm shift; 0% = protein alone, 100% = glycine-bound protein; Glutamate receptor ionotropic, NMDA 3A (GRIN3A) ligand-binding domain;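 active = melting temperature shift of at least 10% of the positive control shift, at one fixed dose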
CSC inhib: cancer stem cell viability inhibitors, primary screen, luminescence; cancer stem cell-like cells viability; inhibition, % at 7.5 µM; 1.1% of 300,000 active; AID 2717, 2010; in the data active = inhibition above about 75%; inconclusive = no clear call, values can overlap the other calls; tested in HMLE shEcad cells
CHOP inh: inhibitors of CHOP promoter induction, primary screen, cell-based, unfolded protein response, luciferase reporter; 3.8% of 220,000 active; inhibition, % at 10 µM; CHO-K1 CHOP-promoter luciferase, tunicamycin-induced, 15-18 h;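 active = compounds that reduced the stress-induced luciferase reporter signal by more than about 70% of percent inhibition, limit read from the data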;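 note: 0% = tunicamycin plus vehicle and 100% = wells without tunicamycin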
Beta cell apopt: inhibitors of cytokine-induced beta cell apoptosis, primary screen, luminescence | INS-1E cytokine-induced death, ATP luminescence, 48 h; percent of positive-control rescue, neutral wells zero | protection from apoptosis, % (test concentration not listed) | 0.8% of 300,000 active | AID 435005, 2010;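 active = Every replicate reaches about 75%, or at least half do and their mean reaches it too, limit read from the data; inconclusive = At least half of replicates reach the limit but their mean does not; inactive = Under half of replicates reach the limit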;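 note: 0% = cytokine-treated negative control wells and 100% = positive control rescue; higher means more ATP so stronger rescue from cytokine killing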
PREPL inh: PREPL enzyme inhibitors, primary screen, biochemical, fluorescence polarization | Prolyl endopeptidase-like (Homo sapiens), Q4J6C6 | recombinant PREPL, fluorescence polarization activity-based probe | inhibition, % at 5.96 µM | 0.68% of 320,000 active; in the data active = inhibition above about 43%;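 note: 0% = enzyme with DMSO and 100% = wells lacking enzyme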
Target sequence (Q4J6C6 whole entry, looked up): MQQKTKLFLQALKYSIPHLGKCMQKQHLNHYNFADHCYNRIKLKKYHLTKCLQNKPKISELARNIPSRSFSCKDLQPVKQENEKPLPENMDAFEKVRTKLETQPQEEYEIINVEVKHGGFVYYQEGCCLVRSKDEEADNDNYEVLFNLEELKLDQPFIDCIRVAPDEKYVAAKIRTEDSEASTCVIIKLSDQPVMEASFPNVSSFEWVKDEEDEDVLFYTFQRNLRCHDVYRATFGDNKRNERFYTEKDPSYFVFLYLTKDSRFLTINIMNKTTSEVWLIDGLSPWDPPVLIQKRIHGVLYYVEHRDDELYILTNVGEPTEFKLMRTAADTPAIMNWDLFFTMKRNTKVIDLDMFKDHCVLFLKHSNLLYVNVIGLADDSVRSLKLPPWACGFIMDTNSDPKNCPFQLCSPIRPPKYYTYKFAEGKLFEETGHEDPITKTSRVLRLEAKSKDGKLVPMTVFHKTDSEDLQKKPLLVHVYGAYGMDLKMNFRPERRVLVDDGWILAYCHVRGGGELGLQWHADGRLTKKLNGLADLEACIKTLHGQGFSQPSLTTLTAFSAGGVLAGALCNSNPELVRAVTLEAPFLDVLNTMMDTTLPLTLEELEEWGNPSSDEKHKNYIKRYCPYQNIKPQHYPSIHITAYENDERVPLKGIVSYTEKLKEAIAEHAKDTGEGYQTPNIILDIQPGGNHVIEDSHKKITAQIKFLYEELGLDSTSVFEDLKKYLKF
T cruzi inh: inhibitors of intracellular T. cruzi growth, primary screen, luminescence, NIH3T3 host cells | 1.4% of 300,000 active | inhibition, % (test concentration not listed) | T. cruzi beta-gal in NIH3T3, 90 h;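 active = mean inhibition across valid replicates above about 55%, limit read from the data; inconclusive = mean below that limit but half or more replicates reach it; inactive = mean below it, under half of replicates reach it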;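 note: signal also drops with host cell toxicity which is not excluded here; 0% = plate median of DMSO wells and 100% = zero luminescence signal; higher percent means less beta-gal luminescence so fewer parasites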
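System: NIH/3T3 fibroblasts plus reporter T. cruzi. Medium: DMEM plus 2% FBS. Probe or stimulus: 5000 reporter trypomastigotes per well. Compound: single 50 nL compound addition per well in DMSO. Incubation: co-culture of at least 90 h after 3 h attachment. Detection: GalScreen β-gal luminescence, detergent lysis, 60 min. Evaluation: parasite load inhibition, %.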
* = called active by the depositor; ! = not confirmed by another sample. A selection: hits, their analogues and other compounds. The true share with any hit is near 6.7%.

COc1ccc(-n2c(Cc3cccn3C)nnc2SCC(=O)Nc2cccc(Cl)c2)cc1 was read as NR3A LBD binder -5, CSC inhib 117*, CHOP inh 60, Beta cell apopt -11, PREPL inh 14 and T cruzi inh 0.
For CCN1CCN(CCNC(=O)c2ccc3c(c2)N(Cc2ccc(F)cc2)C(=O)/C(=C/c2ccccc2)S3)CC1 the results were NR3A LBD binder -5, CSC inhib 103*, CHOP inh 107*, Beta cell apopt 16, PREPL inh -18 and T cruzi inh 54.
Screening CC(C)CC(=O)NC(c1cccs1)c1ccc2cccnc2c1O (centres undefined) returned NR3A LBD binder -9, CSC inhib 102*, CHOP inh 79*, Beta cell apopt 110*, PREPL inh 32 and T cruzi inh 60*.
For COC(=O)C1CCN(C(=O)COC(=O)c2cccc(NS(=O)(=O)c3ccccc3)c2)CC1 the results were NR3A LBD binder -1, CSC inhib -19, PREPL inh -3 and T cruzi inh 5.
CCc1ccc(NC(=O)C(=O)NCCOc2ccccc2Cl)cc1 was read as NR3A LBD binder -1, CSC inhib 1, CHOP inh -4, Beta cell apopt -6, PREPL inh -6 and T cruzi inh 0.
`CCOC(=O)C(C)Sc1nc2c([nH]c3ccccc32)c(=O)n1C` (centres undefined) gave NR3A LBD binder -3, CHOP inh 26, PREPL inh 11 and T cruzi inh 24.
Screening C=C(C)COc1ccc(-c2nc(N)ncc2-c2ccc(Cl)cc2)c(O)c1 returned NR3A LBD binder 20*, CSC inhib 104*, Beta cell apopt 2, PREPL inh 15 and T cruzi inh 47.
Cc1cccc(NC(=O)C2(c3cccs3)CCOCC2)n1 was read as NR3A LBD binder -1, CSC inhib 8, CHOP inh -7, Beta cell apopt 4, PREPL inh 17 and T cruzi inh 14.
For C/C(=N\NC(=O)C1CC1)c1ccc(NC(=O)c2ccc(Br)o2)cc1 the results were CSC inhib 10, CHOP inh -11, Beta cell apopt -5, PREPL inh 7 and T cruzi inh -5.
Screening Cc1ccc(CNC(=O)CCC2CCCN(Cc3c(C)nn(C(C)C)c3C)C2)o1 (centres undefined) returned NR3A LBD binder 1, CSC inhib -7, CHOP inh 12, Beta cell apopt -6, PREPL inh 3 and T cruzi inh 67*.
Screening O=C(c1ccc(F)cc1)N1CCC(C(=O)N2CCN(c3ncccn3)CC2)CC1 returned NR3A LBD binder 0, CSC inhib 3, Beta cell apopt -2 and PREPL inh 10.
CCN(CC)S(=O)(=O)c1ccc2oc(C(=O)O)c(C)c2c1 was read as NR3A LBD binder 13*, CHOP inh 17, Beta cell apopt -7, PREPL inh 11 and T cruzi inh -12.
Cc1cc2cc(CN(Cc3ccc4c(c3)OCO4)Cc3nnnn3C3CCCC3)c(=O)[nH]c2cc1C was read as NR3A LBD binder -7, CSC inhib -11, CHOP inh 16, Beta cell apopt 9, PREPL inh 4 and T cruzi inh 43.
For COc1ccc(NC(=S)/N=C(\N)Nc2nc(C)c3ccccc3n2)cc1 the results were NR3A LBD binder 7, CSC inhib 17, CHOP inh 36, Beta cell apopt -1, PREPL inh 10 and T cruzi inh 45.
`COc1ccc(C2OCC(C)([N+](=O)[O-])CO2)cc1` (centres undefined) gave NR3A LBD binder 0.
O=C(NCC1CC1)c1onc(CSc2ccncc2)c1C(=O)NCC1CC1 was read as NR3A LBD binder 1, CSC inhib -5, CHOP inh 23, Beta cell apopt -2, PREPL inh -2 and T cruzi inh -11.
CC(=O)c1cccc(Nc2nc(-c3cccc([N+](=O)[O-])c3)cs2)c1 was read as NR3A LBD binder 20*, CHOP inh 55, Beta cell apopt 2, PREPL inh 1 and T cruzi inh 44.
`COc1ccc(/C=C2\N=C(SC)SC2=O)cc1OC` gave NR3A LBD binder -28, CHOP inh 79*, Beta cell apopt -6, PREPL inh 6 and T cruzi inh -2.
Screening Cc1ccc(NC(N)=S)cc1 returned NR3A LBD binder -3, CSC inhib -15, CHOP inh -17, Beta cell apopt -6, PREPL inh -1 and T cruzi inh -11.
`CCOC(=O)c1c(C)oc2c(F)c(F)c(F)c(F)c2c1=O` gave NR3A LBD binder 1, CSC inhib 90*, PREPL inh -22 and T cruzi inh -17.
For O=C(COc1ccc(F)cc1)Nc1nc2c(s1)CCCC2 the results were NR3A LBD binder 14*, CSC inhib 11, Beta cell apopt 1, PREPL inh -5 and T cruzi inh 2.
O=C(CCN1C(=O)C2CC=CCC2C1=O)Nc1ccccc1Cl (centres undefined) was read as NR3A LBD binder -1, CSC inhib -17, Beta cell apopt -4, PREPL inh 3 and T cruzi inh -5.
O=C(CC(=O)c1cc(Cl)ccc1O)c1ccccc1 was read as NR3A LBD binder 3, CSC inhib 15, CHOP inh 110*, Beta cell apopt 21, PREPL inh -38 and T cruzi inh 4.
Screening Cc1oc(-c2ccccc2Cl)nc1CS(=O)CC(=O)NCCc1ccccc1 (centres undefined) returned NR3A LBD binder 2, CSC inhib 2, Beta cell apopt -3, PREPL inh 6 and T cruzi inh 20.
Screening Cc1cccc(-c2cc3c(N=O)c4ccccc4c-3n[nH]2)c1 returned NR3A LBD binder 2, CHOP inh 85*, Beta cell apopt 26, PREPL inh 3 and T cruzi inh 62*.
CSc1ncccc1C(=O)Nc1nc2c(C)cccc2s1 was read as NR3A LBD binder -7, CSC inhib -7, CHOP inh 86*, Beta cell apopt 14, PREPL inh 4 and T cruzi inh -8.
Cc1ccc(S(=O)(=O)NC(C(=O)Oc2ccc3ccc(=O)oc3c2)c2ccccc2)cc1 (centres undefined) was read as NR3A LBD binder -11, CSC inhib -2, CHOP inh 22, Beta cell apopt -1, PREPL inh 0 and T cruzi inh 5.
Screening CCN1C(=O)[C@H]2[C@@H](c3ccc(-c4ccccc4)cc3)N3CCC[C@@]3(C(=O)OC)[C@H]2C1=O returned NR3A LBD binder 1, CSC inhib 12, Beta cell apopt -6, PREPL inh 29 and T cruzi inh 4.
